For assay [1], the target named is T1, Sodium-dependent noradrenaline transporter (Homo sapiens, UniProt P23975). In words: Inhibition of 2,5,6-[3H]-dopamine uptake at human NET expressed in African green monkey COS7 cells at 10 uM incubated for 10 mins prior to radioligand addition measured after 5 mins by scintillation counting analysis. It is filed as cell-based. To be noted: COS-7.
For assay [2], the target named is T2, Sodium-dependent serotonin transporter (Homo sapiens, UniProt P31645). In words: Binding affinity to N-terminal EGFP-tagged SERT (unknown origin) expressed in HEK293 cells at 20 nM after 10 mins by confocal laser scanning microscopy. Format: cell-based. The method, boiled down: (§1)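 Live confocal imaging of HEK293 cells transiently expressing SERT with an N-terminal EGFP tag. Cells were incubated at room temperature with 20 nM ligand and imaged at 0, 1, 5, 10 or 20 min. Rhodamine signal was compared with the EGFP signal and merged with a transmission image. Paroxetine (100 μM) was coincubated as the specificity control. Three identical experiments were run.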
Target sequence in this assay (P31645 whole entry, looked up): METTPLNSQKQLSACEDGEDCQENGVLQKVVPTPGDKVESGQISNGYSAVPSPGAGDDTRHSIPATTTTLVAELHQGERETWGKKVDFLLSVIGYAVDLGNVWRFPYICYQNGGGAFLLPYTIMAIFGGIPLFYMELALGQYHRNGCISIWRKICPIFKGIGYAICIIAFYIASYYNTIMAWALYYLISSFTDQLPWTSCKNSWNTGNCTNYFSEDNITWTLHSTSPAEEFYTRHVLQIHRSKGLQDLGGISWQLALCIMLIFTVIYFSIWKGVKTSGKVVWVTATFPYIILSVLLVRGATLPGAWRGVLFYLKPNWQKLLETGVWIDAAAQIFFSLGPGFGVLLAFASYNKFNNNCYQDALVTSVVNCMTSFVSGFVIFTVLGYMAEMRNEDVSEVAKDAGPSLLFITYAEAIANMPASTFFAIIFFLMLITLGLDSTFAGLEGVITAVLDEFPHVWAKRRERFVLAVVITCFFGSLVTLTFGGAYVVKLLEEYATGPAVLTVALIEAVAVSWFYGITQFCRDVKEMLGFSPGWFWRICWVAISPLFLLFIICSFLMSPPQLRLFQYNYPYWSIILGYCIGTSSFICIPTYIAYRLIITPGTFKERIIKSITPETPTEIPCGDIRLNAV

Assay [3] deals with T2, Sodium-dependent serotonin transporter. In words: Selectivity ratio of ZP455 Ki to compound Ki for human SERT.
Target sequence in this assay (P31645 whole entry, looked up): as above
The target is the same in assay [4]. Put plainly: Binding affinity to N-terminal EGFP-tagged SERT (unknown origin) expressed in HEK293 cells at 20 nM by confocal laser scanning microscopy. As to conditions: TDE = time-dependent effect. It is filed as cell-based. In a few lines: as §1
Target sequence in this assay (P31645 whole entry, looked up): as above
The target is the same in assay [5]. In words: Displacement of [3H]-S-citalopram from human SERT expressed in African green monkey COS7 cells incubated for 10 mins prior to [3H]-S-citalopram addition measured after 2 hrs by scintillation counting analysis. It is filed as cell-based, COS-7. In a few lines: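 Competition binding at hSERT in transiently transfected COS7 cells with [3H]-S-citalopram (2 nM) as radioligand. IC50 came from nonlinear regression and was converted to Ki using a Kd for [3H]-S-citalopram determined in parallel. SE interval is from pKi ± SE. Values are means of three to four experiments, each in triplicate.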
Target sequence in this assay (P31645 whole entry): as the sequence (P31645 whole entry, looked up) above

For assay [6] the target is unchanged. In words: Binding affinity to N-terminal EGFP-tagged SERT (unknown origin) expressed in HEK293 cells at 20 nM after 10 mins by confocal laser scanning microscopy in presence of SERT inhibitor paroxetine. Format: cell-based. The method, boiled down:
as §1
Target sequence in this assay (P31645 whole entry, looked up): as above

Assay [7] has the same target. In words: Inhibition of 5-hydroxy[3H]tryptamine uptake at human SERT expressed in African green monkey COS7 cells incubated for 10 mins prior to radioligand addition measured after 5 mins by scintillation counting analysis. It is filed as cell-based, COS-7.
Target sequence in this assay (P31645 whole entry): as the sequence (P31645 whole entry, looked up) above
Assay [8] concerns the target T3, Sodium-dependent dopamine transporter (Homo sapiens, UniProt Q01959). In words: Inhibition of 2,5,6-[3H]-dopamine uptake at human DAT expressed in African green monkey COS7 cells at 10 uM incubated for 10 mins prior to radioligand addition measured after 5 mins by scintillation counting analysis. It is filed as cell-based. As to conditions: COS-7.
For assay [9], the target named is T1, Sodium-dependent noradrenaline transporter. Put plainly: Inhibition of 2,5,6-[3H]-dopamine uptake at human NET expressed in African green monkey COS7 cells incubated for 10 mins prior to radioligand addition measured after 5 mins by scintillation counting analysis. It is filed as cell-based, COS-7. The method, boiled down: (§2)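 Uptake inhibition in transiently transfected COS7 cells, with 2,5,6-[3H]dopamine as substrate for both DAT and NET. IC50 came from nonlinear regression. Ki was calculated using the dopamine KM, which was determined in parallel. Values are means of three to four repeats, each in triplicate, with SE interval from pKI ± SE.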

Assay [10] has as its target T3, Sodium-dependent dopamine transporter. In words: Inhibition of 2,5,6-[3H]-dopamine uptake at human DAT expressed in African green monkey COS7 cells incubated for 10 mins prior to radioligand addition measured after 5 mins by scintillation counting analysis. Format: cell-based, COS-7. In a few lines:
as §2

pKi: −log10 of the molar value. Active and inactive are the calls of the source. The calls are words filed in the database; no cut-off is given here.

T1 sequence (P23975 whole entry): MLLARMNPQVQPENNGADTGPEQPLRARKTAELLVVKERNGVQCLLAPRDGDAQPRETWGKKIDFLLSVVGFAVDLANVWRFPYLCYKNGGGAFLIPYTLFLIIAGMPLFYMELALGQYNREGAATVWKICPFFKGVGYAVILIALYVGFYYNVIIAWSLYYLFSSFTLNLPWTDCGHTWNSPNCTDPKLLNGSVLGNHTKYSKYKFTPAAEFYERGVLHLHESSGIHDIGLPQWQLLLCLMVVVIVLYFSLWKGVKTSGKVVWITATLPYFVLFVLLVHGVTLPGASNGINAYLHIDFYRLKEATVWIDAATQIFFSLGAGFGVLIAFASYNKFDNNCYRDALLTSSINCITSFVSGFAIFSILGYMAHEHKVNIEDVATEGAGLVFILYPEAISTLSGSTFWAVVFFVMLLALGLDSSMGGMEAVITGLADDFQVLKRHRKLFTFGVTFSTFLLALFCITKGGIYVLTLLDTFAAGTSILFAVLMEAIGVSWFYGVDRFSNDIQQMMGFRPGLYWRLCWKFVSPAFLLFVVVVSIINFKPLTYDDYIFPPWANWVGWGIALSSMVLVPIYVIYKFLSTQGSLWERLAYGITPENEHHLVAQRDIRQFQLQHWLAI
T3 sequence (Q01959 whole entry): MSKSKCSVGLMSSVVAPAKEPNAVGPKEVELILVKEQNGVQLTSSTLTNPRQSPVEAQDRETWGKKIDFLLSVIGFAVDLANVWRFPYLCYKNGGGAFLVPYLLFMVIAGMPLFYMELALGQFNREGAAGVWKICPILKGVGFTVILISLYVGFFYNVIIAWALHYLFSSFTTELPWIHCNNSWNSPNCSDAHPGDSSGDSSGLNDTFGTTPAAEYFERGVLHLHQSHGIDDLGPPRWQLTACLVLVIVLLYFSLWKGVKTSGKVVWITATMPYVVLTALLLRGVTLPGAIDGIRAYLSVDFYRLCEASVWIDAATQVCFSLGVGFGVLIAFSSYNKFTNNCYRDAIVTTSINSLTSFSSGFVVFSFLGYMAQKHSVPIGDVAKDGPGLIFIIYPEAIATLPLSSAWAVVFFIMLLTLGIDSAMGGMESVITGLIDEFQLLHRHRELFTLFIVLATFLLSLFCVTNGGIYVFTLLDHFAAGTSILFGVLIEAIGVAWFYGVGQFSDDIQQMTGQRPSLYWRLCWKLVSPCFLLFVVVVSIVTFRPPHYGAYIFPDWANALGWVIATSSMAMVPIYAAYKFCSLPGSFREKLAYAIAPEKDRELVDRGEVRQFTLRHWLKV

In the case of `CCN(CC)c1ccc2c(-c3ccc(S(=O)(=O)NCCCCCC(=O)NCc4ccc5c(c4)CO[C@@]5(CCCN(C)C)c4ccc(F)cc4)cc3S(=O)(=O)[O-])c3ccc(=[N+](CC)CC)cc-3oc2c1`, the inhibition result in assay [1] and in assay [8] was “inactive” in each case. Besides, the result in [2] was Active. Also, in assay [3], the Ratio Ki was found to be 75. For the same molecule, the Activity result in [4] was “tde”. Also, the pKi was 8.52 in assay [5] and 7.47 in assay [7]. Moreover, the outcome in [6] was inactive.

In the case of `CCN(CC)c1ccc2c(-c3ccc(S(=O)(=O)NCCCCCC(=O)NCCCN(C)CCC[C@@]4(c5ccc(F)cc5)OCc5cc(C#N)ccc54)cc3S(=O)(=O)[O-])c3ccc(=[N+](CC)CC)cc-3oc2c1`, the inhibition result in [1] and in assay [8] was “inactive” in each case. The results for the pKi in [5] and in [7] were 7.96 and 6.85, respectively.

`CN(C)CCC[C@@]1(c2ccc(F)cc2)OCc2cc(C#N)ccc21`: the inhibition result in [1] and in assay [8] was “inactive” throughout.

`CCN(CC)c1ccc2c(-c3ccc(S(=O)(=O)NCCCCCC(=O)NCCN4C5CCC4[C@@H](C(=O)OC)[C@@H](c4ccc(Cl)c(Cl)c4)C5)cc3S(=O)(=O)[O-])c3ccc(=[N+](CC)CC)cc-3oc2c1` (stereo not given in full): the negative logarithm of the Ki (pKi) in [9] is 7.04; in [10] it was 7.70; in [7], 7.03.

Turning to `CCN(CC)c1ccc2c(-c3ccc(S(=O)(=O)NCCCCCC(=O)NCCCCCN(C)CCC[C@@]4(c5ccc(F)cc5)OCc5cc(C#N)ccc54)cc3S(=O)(=O)[O-])c3ccc(=[N+](CC)CC)cc-3oc2c1`, the inhibition result in [1] and in [8] was “inactive” each time. In addition, the pKi in [5] was 6.74; in assay [7], 6.60.

Consider `CCN(CC)c1ccc2c(-c3ccc(S(=O)(=O)NCCCCCC(=O)NCCCc4ccc5c(c4)CO[C@@]5(CCCN(C)C)c4ccc(F)cc4)cc3S(=O)(=O)[O-])c3ccc(=[N+](CC)CC)cc-3oc2c1`, for which the inhibition result in [1] and in [8] was “inactive” throughout. Further, the pKi was 7.96 in [5] and 7.43 in assay [7].

The term pKi denotes the Ki on a negative log10 scale, so that one unit is a factor of ten.

These data come from ChEMBL document CHEMBL3286311, “Novel and high affinity fluorescent ligands for the serotonin transporter based on (s)-citalopram” (ACS Med Chem Lett, 2014).
